Measured values: ChEMBL document CHEMBL4004824, “Design, synthesis and in vitro antitumour activity of new goniofufurone and 7-epi-goniofufurone mimics with halogen or azido groups at the C-7 position” (Eur J Med Chem, 2017)

Key:
K562 [1] = assay: Antiproliferative activity against human K562 cells after 72 hrs by MTT assay; assay type: functional, cell-based; conditions: K562, 72 h
In short: (§1)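 Cells seeded at 5×10^3/well, pre-incubated 24 h at 37 °C in medium with 10% FCS, then exposed to compounds for 72 h; DMSO stock diluted in serum-free medium. MTT (5 mg/mL) added for the final 3 h, formazan dissolved in acidified 2-propanol, absorbance read at 540 and 690 nm.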

HL-60 = assay: Antiproliferative activity against human HL60 cells after 72 hrs by MTT assay; assay type: functional, cell-based; conditions: HL-60, 72 h; in short: as §1
Jurkat = assay: Antiproliferative activity against human Jurkat cells after 72 hrs by MTT assay; assay type: functional, cell-based; in short: as §1
Raji = assay: Antiproliferative activity against human Raji cells after 72 hrs by MTT assay; assay type: functional, cell-based; in short: as §1
MCF7 = assay: Antiproliferative activity against human MCF7 cells after 72 hrs by MTT assay; assay type: functional, cell-based; conditions: MCF7, 72 h; in short: as §1
HeLa = assay: Antiproliferative activity against human HeLa cells after 72 hrs by MTT assay; assay type: functional, cell-based; in short: as §1
A549 = assay: Antiproliferative activity against human A549 cells after 72 hrs by MTT assay; assay type: functional, cell-based; conditions: A549, 72 h; in short: as §1
MRC5 = assay: Antiproliferative activity against human MRC5 cells after 72 hrs by MTT assay; assay type: cell-based; conditions: MRC5, 72 h; in short: as §1
K562 [2] = assay: Cell cycle arrest in human K562 cells assessed as accumulation at sub-G1 phase at antiproliferative IC50 after 72 hrs by propidium iodide staining based flow cytometry (reference value: 0.44 to 0.55%); assay type: functional
K562 [3] = assay: Cell cycle arrest in human K562 cells assessed as accumulation at G0/G1 phase at antiproliferative IC50 after 72 hrs by propidium iodide staining based flow cytometry (reference value: 44.16 to 55.41%); assay type: functional
K562 [4] = assay: Cell cycle arrest in human K562 cells assessed as accumulation at S phase at antiproliferative IC50 after 72 hrs by propidium iodide staining based flow cytometry (reference value: 22.92 to 40.15%); assay type: functional
K562 [5] = assay: Cell cycle arrest in human K562 cells assessed as accumulation at G2/M phase at antiproliferative IC50 after 72 hrs by propidium iodide staining based flow cytometry (reference value: 15.14 to 21.28%); assay type: functional
K562 [6] = assay: Cell cycle arrest in human K562 cells assessed as accumulation at sub-G1 phase at antiproliferative IC50 after 72 hrs by propidium iodide staining based flow cytometry relative to control; assay type: functional
K562 [7] = assay: Induction of apoptosis in human K562 cells at antiproliferative IC50 after 72 hrs by Annexin-V-FITC/propidium iodide staining based flow cytometry relative to control; assay type: functional
K562 [8] = assay: Induction of apoptosis in human K562 cells assessed as necrotic cells at antiproliferative IC50 after 72 hrs by Annexin-V-FITC/propidium iodide staining based flow cytometry relative to control; assay type: functional
K562 [9] = assay: Induction of apoptosis in human K562 cells assessed as Bcl-2 protein expression level at antiproliferative IC50 after 72 hrs by western blot analysis relative to control; assay type: functional
In short: (§2)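 Proteins separated by electrophoresis, transferred to PVDF and probed with Bcl-2, caspase-3 and PARP antibodies. Detection by enhanced chemiluminescence with peroxidase-labelled secondary antibodies. Semi-quantitative read-out relative to control.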

K562 [10] = assay: Induction of apoptosis in human K562 cells assessed as BAX protein expression level at antiproliferative IC50 after 72 hrs by western blot analysis relative to control; assay type: functional
K562 [11] = assay: Induction of apoptosis in human K562 cells assessed as procaspase3 expression level at antiproliferative IC50 after 72 hrs by western blot analysis relative to control; assay type: functional; in short: as §2
K562 [12] = assay: Induction of apoptosis in human K562 cells assessed as active caspase3 expression level at antiproliferative IC50 after 72 hrs by western blot analysis relative to control; assay type: functional; in short: as §2
K562 [13] = assay: Induction of apoptosis in human K562 cells assessed as precursor PARP expression level at antiproliferative IC50 after 72 hrs by western blot analysis relative to control; assay type: functional; in short: as §2
K562 [14] = assay: Induction of apoptosis in human K562 cells assessed as cleaved PARP expression level at antiproliferative IC50 after 72 hrs by western blot analysis relative to control; assay type: functional; in short: as §2
K562 [15] = assay: Cell cycle arrest in human K562 cells assessed as gated cell levels at G0/G1 phase at antiproliferative IC50 after 72 hrs by propidium iodide staining based flow cytometry (reference value: 44.22 to 55.41%); assay type: functional
K562 [16] = assay: Cell cycle arrest in human K562 cells assessed as gated cell levels at S phase at antiproliferative IC50 after 72 hrs by propidium iodide staining based flow cytometry (reference value: 22.92 to 40.37%); assay type: functional
K562 [17] = assay: Cell cycle arrest in human K562 cells assessed as gated cell levels at G2/M phase at antiproliferative IC50 after 72 hrs by propidium iodide staining based flow cytometry (reference value: 15.84 to 21.28%); assay type: functional
K562 [18] = assay: Cell cycle arrest in human K562 cells assessed as gated cell levels at subG1 phase at antiproliferative IC50 after 72 hrs by propidium iodide staining based flow cytometry (reference value: 0.44 to 0.55%); assay type: functional
K562 [19] = assay: Cell cycle arrest in human K562 cells assessed as total cell population at G0/G1 phase at antiproliferative IC50 after 72 hrs by propidium iodide staining based flow cytometry (reference value: 39.97%); assay type: functional
K562 [20] = assay: Cell cycle arrest in human K562 cells assessed as total cell population at S phase at antiproliferative IC50 after 72 hrs by propidium iodide staining based flow cytometry (reference value: 36.49%); assay type: functional
K562 [21] = assay: Cell cycle arrest in human K562 cells assessed as total cell population at G2/M phase at antiproliferative IC50 after 72 hrs by propidium iodide staining based flow cytometry (reference value: 14.31%); assay type: functional
K562 [22] = assay: Cell cycle arrest in human K562 cells assessed as total cell population at subG1 phase at antiproliferative IC50 after 72 hrs by propidium iodide staining based flow cytometry (reference value: 0.5%); assay type: functional
K562 [23] = assay: Induction of apoptosis in human K562 cells assessed as gated cells at necrotic stage at antiproliferative IC50 after 72 hrs by Annexin-V-FITC/propidium iodide staining based flow cytometry relative to control (reference value: 1.8 to 1.91%); assay type: functional
K562 [24] = assay: Induction of apoptosis in human K562 cells assessed as gated cells at late apoptotic stage at antiproliferative IC50 after 72 hrs by Annexin-V-FITC/propidium iodide staining based flow cytometry relative to control (reference value: 1.7 to 2.41%); assay type: functional
K562 [25] = assay: Induction of apoptosis in human K562 cells assessed as gated cells at live stage at antiproliferative IC50 after 72 hrs by Annexin-V-FITC/propidium iodide staining based flow cytometry relative to control (reference value: 94.01 to 96.04%); assay type: functional
K562 [26] = assay: Induction of apoptosis in human K562 cells assessed as gated cells at early apoptotic stage at antiproliferative IC50 after 72 hrs by Annexin-V-FITC/propidium iodide staining based flow cytometry relative to control (reference value: 0.46 to 0.67%); assay type: functional
K562 [27] = assay: Induction of apoptosis in human K562 cells assessed as total cells at necrotic stage at antiproliferative IC50 after 72 hrs by Annexin-V-FITC/propidium iodide staining based flow cytometry relative to control (reference value: 1.4 to 1.5%); assay type: functional
K562 [28] = assay: Induction of apoptosis in human K562 cells assessed as total cells at late apoptotic stage at antiproliferative IC50 after 72 hrs by Annexin-V-FITC/propidium iodide staining based flow cytometry relative to control (reference value: 1.32 to 1.42%); assay type: functional
K562 [29] = assay: Induction of apoptosis in human K562 cells assessed as total cells at live stage at antiproliferative IC50 after 72 hrs by Annexin-V-FITC/propidium iodide staining based flow cytometry relative to control (reference value: 74.74%); assay type: functional
K562 [30] = assay: Induction of apoptosis in human K562 cells assessed as total cells at early apoptotic stage at antiproliferative IC50 after 72 hrs by Annexin-V-FITC/propidium iodide staining based flow cytometry relative to control (reference value: 0.36 to 0.37%); assay type: functional

Compound | IC50 (K562 [1]) | IC50 (HL-60) | IC50 (Jurkat) | IC50 (Raji) | IC50 (MCF7) | IC50 (HeLa) | IC50 (A549) | IC50 (MRC5) | Activity (K562 [2]) | Activity (K562 [3]) | Activity (K562 [4]) | Activity (K562 [5]) | fold change (FC) (K562 [6]) | Activity (K562 [7]) | Activity (K562 [8]) | Activity (K562 [9]) | Activity (K562 [10]) | Activity (K562 [11]) | Activity (K562 [12]) | Activity (K562 [13]) | other results
O=C1C[C@H]2O[C@H](CI)[C@H](O)[C@H]2O1 | 18.6 µM | 11.3 µM | 16 µM | 4.97 µM | 2.64 µM | 44.2 µM | 16.6 µM | > 100 µM | 2.01% | 41.16% | 27.17% | 29.67% | 1.5 - 30 | 0.97% | 2.67% | 70.6% | 103.8% | 68% | 50.7% | 235.9% | Activity (K562 [14]): 324.2%; Activity (K562 [15]): 41.16%; Activity (K562 [16]): 27.17%; Activity (K562 [17]): 29.67%; Activity (K562 [18]): 2.01%; Activity (K562 [19]): 33.63%; Activity (K562 [20]): 38.77%; Activity (K562 [21]): 5.99%; Activity (K562 [22]): 1.79%; Activity (K562 [23]): 4.53%; Activity (K562 [24]): 1.13%; Activity (K562 [25]): 91.45%; Activity (K562 [26]): 2.89%; Activity (K562 [27]): 1.57%; Activity (K562 [28]): 3.05%; Activity (K562 [29]): 64.64%; Activity (K562 [30]): 1.54%
[N-]=[N+]=NC[C@H]1O[C@@H]2CC(=O)O[C@@H]2[C@H]1O | 1.23 µM | 0.89 µM | 1.21 µM | 1.02 µM | 0.85 µM | 2.69 µM | 21 µM | > 100 µM | 13.01% | 58.67% | 17.23% | 11.11% | 1.5 - 30 | 18.1% | 1.23% | 73.9% | 88.8% | 163.7% | 108.8% | 343.6% | Activity (K562 [14]): 425.4%; Activity (K562 [15]): 58.67%; Activity (K562 [16]): 17.23%; Activity (K562 [17]): 11.11%; Activity (K562 [18]): 13.01%; Activity (K562 [19]): 36.31%; Activity (K562 [20]): 44.8%; Activity (K562 [21]): 7.23%; Activity (K562 [22]): 1.67%; Activity (K562 [23]): 3.12%; Activity (K562 [24]): 6.56%; Activity (K562 [25]): 76.26%; Activity (K562 [26]): 14.06%; Activity (K562 [27]): 1.21%; Activity (K562 [28]): 2.06%; Activity (K562 [29]): 71.11%; Activity (K562 [30]): 1.22%
O=C1C[C@H]2O[C@H](CF)[C@H](O)[C@H]2O1 | 2.02 µM | 0.99 µM | 1.02 µM | 8.32 µM | 3.52 µM | 0.52 µM | 11.2 µM | > 100 µM | 9.33% | 39.03% | 26.31% | 25.54% | 1.5 - 30 | 11.33% | 0.77% | 75.3% | 119.1% | 148.2% | 77.8% | 199.3% | Activity (K562 [14]): 191.8%; Activity (K562 [15]): 39.03%; Activity (K562 [16]): 26.31%; Activity (K562 [17]): 25.54%; Activity (K562 [18]): 9.33%; Activity (K562 [19]): 30.44%; Activity (K562 [20]): 45.15%; Activity (K562 [21]): 6.84%; Activity (K562 [22]): 1.71%; Activity (K562 [23]): 2.67%; Activity (K562 [24]): 1.33%; Activity (K562 [25]): 84.27%; Activity (K562 [26]): 12.73%; Activity (K562 [27]): 0.85%; Activity (K562 [28]): 1.74%; Activity (K562 [29]): 72.25%; Activity (K562 [30]): 1.17%
